From PubChem BioAssay
Most compounds without a hit are left out; they make up all but 2.6% or so of the library.
LMPTP block: LMPTP phosphatase inhibitors, primary screen, biochemical, fluorescence intensity, uHTS. Low molecular weight phosphotyrosine protein phosphatase (Homo sapiens), P24666. recombinant LMPTP-A, OMFP fluorogenic substrate. inhibition, % at 20 µM. 360,000 compounds, 0.22% hits. AID 651560, 2012;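 active = compounds that cut the enzyme signal by at least half of the control window in the single-dose screen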
Target sequence (P24666 whole entry, looked up): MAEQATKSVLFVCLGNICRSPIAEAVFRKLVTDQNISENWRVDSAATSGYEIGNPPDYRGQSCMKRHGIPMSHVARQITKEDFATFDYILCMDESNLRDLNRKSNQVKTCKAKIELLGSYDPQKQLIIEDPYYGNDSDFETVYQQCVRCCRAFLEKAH
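Test system: LMPTP-A phosphatase enzyme. Amount: LMPTP-A at 0.625 nM final in the reaction. Reagent: OMFP substrate, 400 µM final. Times: 50 min at room temperature. Signal: endpoint fluorescence intensity from OMFP dephosphorylation. Read-out basis: % inhibition. Benchmarks: no-enzyme and uninhibited controls.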
STEP block: STEP phosphatase inhibitors, primary screen, biochemical, fluorescence intensity, uHTS; recombinant STEP, OMFP fluorogenic substrate; 360,000 compounds, 0.25% hits; Tyrosine-protein phosphatase non-receptor type 5 (Homo sapiens), P54829; inhibition, % at 20 µM;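 active = inhibition at 20 µM, scaled per plate between control wells, above about 37%, limit read from the data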
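Test system: STEP tyrosine phosphatase / Reagent: OMFP at 25 µM / Doses: 20 µM, 1% DMSO / Read-out: percent inhibition scaled to no-enzyme and uninhibited-enzyme controls, plate-pattern corrected / Detection: FITC-channel fluorescence of OMFP product / Medium: Bis-Tris buffer pH 6.0, 2.5 mM DTT, 0.005% Tween 20 / Schedule: 20 min at room temperature, dark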
NadD inh: inhibitors of S. aureus NadD, primary screen, biochemical, colorimetric, uHTS | Nicotinate-nucleotide adenylyltransferase NadD (Staphylococcus aureus N315) | purified NadD enzyme, colorimetric absorbance read-out | inhibition, % at 20 µM | 360,000 compounds, 0.78% hits; in the data active = inhibition above about 26%
rCAG RNA binder: binders of r(CAG) RNA repeats, primary screen, biochemical, fluorescence. r(CAG) RNA repeat, TO-PRO-1 dye displacement fluorescence. inhibition, % at 3 µM. 370,000 compounds, 1.3% hits. AID 651821, 2012;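 active = inhibition above the plate cutoff, the mean of all test compounds on that plate plus 3 SD, cut at about 35% in these data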;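 also: higher means more dye released from RNA so lower well fluorescence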
Scp1 inh: Scp-1 phosphatase inhibitors, primary screen, biochemical, colorimetric, uHTS. 340,000 compounds, 0.88% hits. inhibition, % at 20 µM. Recombinant Scp1, phosphopeptide, malachite green phosphate absorbance;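 active = inhibition above about 50% at 20 µM, limit read from the data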
Target sequence (Q9GZU7 76-261 limits assumed): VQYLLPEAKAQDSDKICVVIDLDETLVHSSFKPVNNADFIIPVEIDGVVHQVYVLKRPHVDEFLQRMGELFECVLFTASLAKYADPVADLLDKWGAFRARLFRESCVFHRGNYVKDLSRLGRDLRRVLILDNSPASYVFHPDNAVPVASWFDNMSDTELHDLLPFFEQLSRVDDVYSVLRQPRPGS
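System: SCP-1 catalytic domain; Reagent: Phospho 17-mer peptide substrate; Doses: one concentration, 20 µM, with 1.0% DMSO; Incubation: 45 min room-temperature reaction, 5 min colour, 30 min stabiliser; Signal: Phosphate-binding colour reagent, absorbance read at 630 nm.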
Scp-1 conf: Scp-1 phosphatase inhibitors, retest, confirmation, biochemical, colorimetric, single concentration; shares compounds with Scp1 inh; recombinant SCP-1 catalytic domain, phosphate release, malachite green absorbance; inhibition, % at 20 µM; 2,500 compounds, 61% hits
MG interference: colorimetric readout interference by compounds, confirmation, artefact control for Scp-1 inhibitor project, biochemical, single concentration | AID 540313, 2011 | apparent inhibition (interference), % at 20 µM | Colorimetric interference counterscreen, malachite green absorbance 630 nm | shares compounds with Scp1 inh | 2,500 tested, under 10 active;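 also: compounds added after enzyme reaction finished so only phosphate colour detection is probed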
Scp-1 Tm shift: Scp-1 binding by thermal shift, confirmation, orthogonal assay for Scp-1 inhibitor project, biophysical, differential scanning fluorimetry; shares compounds with Scp1 inh; Recombinant SCP1, Sypro Orange thermal shift Tm; thermal shift relative to vanadate control, % at 40 µM; 1,500 compounds, 25% hits;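 active = substances whose mean melting-temperature shift, as a percentage of the reference inhibitor's shift, reaches about 5.3%, limit read from the data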
STEP conf: STEP phosphatase inhibitor hit confirmation, biochemical, fluorescence intensity, single concentration; shares compounds with STEP block; recombinant STEP, OMFP fluorogenic substrate; inhibition, % at 20 µM; 520 compounds, 32% hits; AID 623866, 2012; call rule not given here
Large screens that a line does not name were inactive (follow-up assays come after a bar, where shown).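 The calls were made as follows, unless noted: active = inhibition of at least 30% at 20 µM; inactive = the rest.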

NS(=O)(=O)c1ccc(C(=O)Nc2ccc(-c3nc4cccnc4s3)cc2)cc1	none
Nn1c(SCc2cccc3ccccc23)nnc1-c1cc(-c2ccc(F)cc2)n[nH]1	none (no result: LMPTP block, STEP block, NadD inh, Scp1 inh)
O=C(N/N=C/c1ccc(OC(=O)c2cccs2)cc1)c1cccc(F)c1	LMPTP block 68, STEP block 43, Scp1 inh 95 (no result: rCAG RNA binder) | Scp-1 conf 77 | MG interference inactive | Scp-1 Tm shift inactive | STEP conf 28
CCc1nc(SCC(=O)Nc2ccccc2OC)c2c(C)c(C)sc2n1	none
CCOC(=O)N1CCN(C(=O)C[C@H]2C[C@@]3(C(=O)OC)C(=C[C@H](C(C)C)O[C@@H]3C3CC3)N(Cc3ccco3)C2=O)CC1	none (no result: LMPTP block, STEP block, NadD inh, Scp1 inh)
Cc1ccc(C(=O)NNC(=O)CSc2nnc3c(n2)[nH]c2ccc(F)cc23)cc1	LMPTP block 52, STEP block 56, Scp1 inh 67 | Scp-1 conf 76 | MG interference inactive | Scp-1 Tm shift inactive | STEP conf inactive
CCCC[C@@H](CCCc1ccc(F)cc1)CCC(=O)N(c1ccccc1)c1ccccc1	none (no result: LMPTP block, STEP block, NadD inh, Scp1 inh)
O=C1CCCN1CCCNC(=S)Nc1cccc2ccccc12	STEP block 55 | Scp-1 conf inactive | MG interference inactive | STEP conf inactive
COc1ccc(NC(=O)/C(C#N)=C\c2ccc(OCc3ccc(C(=O)O)cc3)c(OC)c2)cc1	LMPTP block 76, STEP block 89, Scp1 inh 75 | Scp-1 conf 62 | MG interference inactive | Scp-1 Tm shift inactive | STEP conf inactive
N#C/C(=C\c1ccc(OCc2ccc(F)cc2)cc1)C(=O)Nc1cccc(C(=O)O)c1	STEP block 92, Scp1 inh 93 | Scp-1 conf 74 | MG interference inactive | Scp-1 Tm shift inactive | STEP conf inactive
C/C(=N\NC(=O)c1ccccc1O)c1ccc(NC(=O)Cc2ccccc2)cc1	LMPTP block 59, STEP block 84, Scp1 inh 101 | Scp-1 conf 84 | MG interference inactive | Scp-1 Tm shift inactive | STEP conf 79
O=C(NNC(=O)c1cc2cc3ccccc3nc2s1)c1ccc(F)cc1	STEP block 97, Scp1 inh 105 | Scp-1 conf 68 | MG interference inactive | Scp-1 Tm shift inactive | STEP conf inactive
COc1ccc(/C=C2\SC(=O)N(CCCC(=O)Nc3ccc(C(=O)O)cc3)C2=O)cc1	none (no result: Scp1 inh)
N#Cc1c(N)nc2c(c1N)CC(COc1ccccc1)O2 (stereo not drawn)	none
COCc1cccc(-c2cc(C(=O)OC)c3n(c2=O)CCC3)c1	none (no result: LMPTP block, STEP block, NadD inh, Scp1 inh)
Cc1ccc(NC(=O)CN2C(=O)S/C(=C\c3cccn3-c3cccc(C(=O)O)c3)C2=O)cc1C	STEP block 42, Scp1 inh 79 | Scp-1 conf 80 | MG interference inactive | Scp-1 Tm shift 11 | STEP conf inactive
O=C(NNC(=O)c1cc2cc3ccccc3nc2s1)c1cccc(Cl)c1	LMPTP block 63, STEP block 97, Scp1 inh 98 | Scp-1 conf 73 | MG interference inactive | Scp-1 Tm shift inactive | STEP conf inactive
